Tests used:
Assay type in all cases: ADME, organism-based
Rattus norvegicus [1] = organism: Rattus norvegicus; assay: The uptake of the 131 I-labeled compound at 30 min was evaluated in rat blood as Percent of injected dose per gram in the organ; conditions: in vivo, 0.5 h
Method in brief: (§1)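 Male Sprague-Dawley rats (200–300 g, free access to food and water), lightly ether-anesthetized and restrained, received a 0.2 mL saline tail-vein bolus of 10–20 μCi 131I-labeled compound. They were decapitated at the stated time, and organs were excised, weighed and gamma-counted. Percent injected dose was determined against a calibrated external standard made by serial dilution of the injectate. n = 1–4 rats.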

Rattus norvegicus [2] = organism: Rattus norvegicus; assay: The uptake of the 131 I-labeled compound at 30 min was evaluated in rat brain as Percent of injected dose in the total organ; conditions: in vivo, 0.5 h; method in brief: as §1
Rattus norvegicus [3] = organism: Rattus norvegicus; assay: The uptake of the 131 I-labeled compound at 30 min was evaluated in rat brain as Percent of injected dose per gram in the organ; conditions: in vivo, 0.5 h; method in brief: as §1
Rattus norvegicus [4] = organism: Rattus norvegicus; assay: The uptake of the 131 I-labeled compound at 30 min was evaluated in rat heart as Percent of injected dose in the total organ; conditions: in vivo, 0.5 h; method in brief: as §1
Rattus norvegicus [5] = organism: Rattus norvegicus; assay: The uptake of the 131 I-labeled compound at 30 min was evaluated in rat heart as Percent of injected dose per gram in the organ; conditions: in vivo, 0.5 h; method in brief: as §1
Rattus norvegicus [6] = organism: Rattus norvegicus; assay: The uptake of the 131 I-labeled compound at 30 min was evaluated in rat kidney as Percent of injected dose in the total organ; conditions: in vivo, 0.5 h; method in brief: as §1
Rattus norvegicus [7] = organism: Rattus norvegicus; assay: The uptake of the 131 I-labeled compound at 30 min was evaluated in rat kidney as Percent of injected dose per gram in the organ; conditions: in vivo, 0.5 h; method in brief: as §1
Rattus norvegicus [8] = organism: Rattus norvegicus; assay: The uptake of the 131 I-labeled compound at 30 min was evaluated in rat liver as Percent of injected dose in the total organ; conditions: in vivo, 0.5 h; method in brief: as §1
Rattus norvegicus [9] = organism: Rattus norvegicus; assay: The uptake of the 131 I-labeled compound at 30 min was evaluated in rat liver as Percent of injected dose per gram in the organ; conditions: in vivo, 0.5 h; method in brief: as §1
Rattus norvegicus [10] = organism: Rattus norvegicus; assay: The uptake of the 131 I-labeled compound at 30 min was evaluated in rat lung as Percent of injected dose per gram in the organ; conditions: in vivo, 0.5 h; method in brief: as §1
Rattus norvegicus [11] = organism: Rattus norvegicus; assay: The uptake of the 131 I-labeled compound at 5 min was evaluated in rat blood as Percent of injected dose per gram in the organ; conditions: in vivo; method in brief: as §1
Rattus norvegicus [12] = organism: Rattus norvegicus; assay: The uptake of the 131 I-labeled compound at 5 min was evaluated in rat brain as Percent of injected dose in the total organ; conditions: in vivo; method in brief: as §1
Rattus norvegicus [13] = organism: Rattus norvegicus; assay: The uptake of the 131 I-labeled compound at 5 min was evaluated in rat brain as Percent of injected dose per gram in the organ; conditions: in vivo; method in brief: as §1
Rattus norvegicus [14] = organism: Rattus norvegicus; assay: The uptake of the 131 I-labeled compound at 5 min was evaluated in rat heart as Percent of injected dose in the total organ; conditions: in vivo; method in brief: as §1
Rattus norvegicus [15] = organism: Rattus norvegicus; assay: The uptake of the 131 I-labeled compound at 5 min was evaluated in rat kidney as Percent of injected dose in the total organ; conditions: in vivo; method in brief: as §1
Rattus norvegicus [16] = organism: Rattus norvegicus; assay: The uptake of the 131 I-labeled compound at 5 min was evaluated in rat kidney as Percent of injected dose per gram in the organ; conditions: in vivo; method in brief: as §1
Rattus norvegicus [17] = organism: Rattus norvegicus; assay: The uptake of the 131 I-labeled compound at 5 min was evaluated in rat liver as Percent of injected dose in the total organ; conditions: in vivo; method in brief: as §1
Rattus norvegicus [18] = organism: Rattus norvegicus; assay: The uptake of the 131 I-labeled compound at 5 min was evaluated in rat liver as Percent of injected dose per gram in the organ; conditions: in vivo; method in brief: as §1
Rattus norvegicus [19] = organism: Rattus norvegicus; assay: The uptake of the 131 I-labeled compound at 5 min was evaluated in rat lung as Percent of injected dose per gram in the organ; conditions: in vivo; method in brief: as §1
Rattus norvegicus [20] = organism: Rattus norvegicus; assay: Ratio of distribution of the [131I]-labeled compound at 30 min in rat brain over uptake in blood; conditions: 0.5 h
Method in brief: (§2)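 Male Sprague-Dawley rats (200–300 g, fed ad libitum), ether-anesthetized, got a tail-vein bolus of 0.2 mL saline containing 10–20 μCi 131I compound and were decapitated at the stated time. Organs were weighed and gamma-counted against a serially diluted external standard. Organ/blood ratio was calculated from % dose per gram of organ. Animal numbers per time point were 1–4.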

Rattus norvegicus [21] = organism: Rattus norvegicus; assay: Ratio of distribution of the [131I]-labeled compound at 30 min in rat heart over uptake in blood; conditions: other tissue, 0.5 h; method in brief: as §2
Rattus norvegicus [22] = organism: Rattus norvegicus; assay: Ratio of distribution of the [131I]-labeled compound at 30 min in rat kidney over uptake in blood; conditions: other tissue, 0.5 h; method in brief: as §2
Rattus norvegicus [23] = organism: Rattus norvegicus; assay: Ratio of distribution of the [131I]-labeled compound at 30 min in rat liver over uptake in blood; conditions: other tissue, 0.5 h; method in brief: as §2
Rattus norvegicus [24] = organism: Rattus norvegicus; assay: Ratio of distribution of the [131I]-labeled compound at 30 min in rat lung over uptake in blood; conditions: other tissue, 0.5 h; method in brief: as §2
Rattus norvegicus [25] = organism: Rattus norvegicus; assay: Ratio of distribution of the [131I]-labeled compound at 5 min in rat brain over uptake in blood; method in brief: as §2
Rattus norvegicus [26] = organism: Rattus norvegicus; assay: Ratio of distribution of the [131I]-labeled compound at 5 min in rat heart over uptake in blood; conditions: other tissue; method in brief: as §2
Rattus norvegicus [27] = organism: Rattus norvegicus; assay: Ratio of distribution of the [131I]-labeled compound at 5 min in rat kidney over uptake in blood; conditions: other tissue; method in brief: as §2
Rattus norvegicus [28] = organism: Rattus norvegicus; assay: Ratio of distribution of the [131I]-labeled compound at 5 min in rat liver over uptake in blood; conditions: other tissue; method in brief: as §2
Rattus norvegicus [29] = organism: Rattus norvegicus; assay: Ratio of distribution of the [131I]-labeled compound at 5 min in rat lung over uptake in blood; conditions: other tissue; method in brief: as §2
Rattus norvegicus [30] = organism: Rattus norvegicus; assay: The uptake of the 131 I-labeled compound at 5 min was evaluated in rat heart as Percent of injected dose per gram in the organ; conditions: in vivo; method in brief: as §1

Compound | Dose (Rattus norvegicus [1]) | Dose (Rattus norvegicus [2]) | Dose (Rattus norvegicus [3]) | Dose (Rattus norvegicus [4]) | Dose (Rattus norvegicus [5]) | Dose (Rattus norvegicus [6]) | Dose (Rattus norvegicus [7]) | Dose (Rattus norvegicus [8]) | Dose (Rattus norvegicus [9]) | Dose (Rattus norvegicus [10]) | Dose (Rattus norvegicus [11]) | Dose (Rattus norvegicus [12]) | Dose (Rattus norvegicus [13]) | Dose (Rattus norvegicus [14]) | Dose (Rattus norvegicus [15]) | Dose (Rattus norvegicus [16]) | Dose (Rattus norvegicus [17]) | Dose (Rattus norvegicus [18]) | Dose (Rattus norvegicus [19]) | Ratio (Rattus norvegicus [20]) | other results
COc1cc(CC(C)NO)c(OC)cc1I (stereo not given) | 0.16% | 1.2% | 0.63% | 0.24% | 0.3% | 2.1% | 1.2% | 6.6% | 0.72% | 3.3% | 0.19% | 1.2% | 0.69% | 0.8% | 2.5% | 1.4% | 8.6% | 1.5% | 2% | 3.9 | Ratio (Rattus norvegicus [21]): 1.9; Ratio (Rattus norvegicus [22]): 7.5; Ratio (Rattus norvegicus [23]): 4.5; Ratio (Rattus norvegicus [24]): 21; Ratio (Rattus norvegicus [25]): 3.6; Ratio (Rattus norvegicus [26]): 3.6; Ratio (Rattus norvegicus [27]): 6.8; Ratio (Rattus norvegicus [28]): 9.5; Ratio (Rattus norvegicus [29]): 12; Dose (Rattus norvegicus [30]): 0.66%
CCCCCCCCCCCCNC(C)Cc1cc(OC)c(I)cc1OC (stereo not given) | 0.16% | 0.046% | 0.022% | 0.27% | 0.19% | 0.69% | 0.22% | 7.9% | 0.53% | 1.3% | 0.48% | 0.084% | 0.047% | 1% | 1.8% | 0.58% | 17% | 1.2% | 6.1% | 0.14 | Ratio (Rattus norvegicus [21]): 1.2; Ratio (Rattus norvegicus [22]): 1.4; Ratio (Rattus norvegicus [23]): 3.3; Ratio (Rattus norvegicus [24]): 8.1; Ratio (Rattus norvegicus [25]): 0.1; Ratio (Rattus norvegicus [26]): 1.2; Ratio (Rattus norvegicus [27]): 1.2; Ratio (Rattus norvegicus [28]): 2.5; Ratio (Rattus norvegicus [29]): 13; Dose (Rattus norvegicus [30]): 0.6%

From ChEMBL document CHEMBL1122702, “Radiohalogen-labeled imaging agents. 3. Compounds for measurement of brain blood flow by emission tomography” (J Med Chem, 1984)
